Activity calls are given as the source filed them. The rule behind the calls is not given here.
Assays:
[1] = Cytotoxicity against human RPMI7951 cells expressing p53 mutant assessed as cell viability at 1 uM after 24 hrs by MTT assay; type: functional; conditions: RPMI-7951, 24 h, read-out: Activity
How it was run: (§1)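 Cells were exposed to compound at 1 µM for 24 h, then growth and viability were read by MTT assay. Media: A375 in DMEM; RPMI7951 and MCF-7 in MEM; A549 in RPMI1640; H1299 in DMEM-F12; all with 10% FCS and penicillin/streptomycin, at 37 °C and 5% CO2. Fibroblasts came from adult foreskin. DMSO stocks were 10 mM.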

MCF7 = assay: Cytotoxicity against human MCF7 cells expressing p53 wild type assessed as cell viability at 1 uM after 24 hrs by MTT assay; type: functional; conditions: MCF7, 24 h, read-out: Activity; how it was run: as §1
A-375 [2] = assay: Induction of apoptosis in human A375 cells expressing p53 wild type assessed as increase in p53 levels at 0.5 uM after 24 hrs by western blot analysis; type: functional, cell-based
How it was run: (§2)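 A375 cells were exposed to 0.5 µM for 24 h, and lysates were immunoblotted with specific antibodies (p53, Cdc25c, p-Chk1, Bcl-xL, PARP, caspase-3). GAPDH served as loading control. Three independent experiments.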

[3] = Cytotoxicity against human fibroblast cells expressing p53 wild type assessed as cell viability at 1 uM after 24 hrs by MTT assay; type: cell-based; conditions: read-out: Activity; how it was run: as §1
A549 = assay: Cytotoxicity against human A549 cells assessed as cell viability at 1 uM after 24 hrs by MTT assay; type: functional; conditions: A549, 24 h, read-out: Activity; how it was run: as §1
A-375 [4] = assay: Induction of apoptosis in human A375 cells expressing p53 wild type assessed as increase in cleaved caspase-3 levels at 0.5 uM after 24 hrs by western blot analysis; type: functional, cell-based; how it was run: as §2
[5] = Cytotoxicity against p53 knockout human H1299 cells assessed as cell viability at 1 uM after 24 hrs by MTT assay; type: functional; conditions: NCI-H1299, 24 h, read-out: Activity; how it was run: as §1
A-375 [6] = assay: Induction of apoptosis in human A375 cells expressing p53 wild type assessed as decrease in Bcl-xl levels at 0.5 uM after 24 hrs by western blot analysis; type: functional, cell-based; how it was run: as §2
A-375 [7] = assay: Cytotoxicity against human A375 cells expressing p53 wild type assessed as cell viability at 1 uM after 24 hrs by MTT assay; type: functional; conditions: A-375, 24 h, read-out: Activity; how it was run: as §1
A-375 [8] = assay: Induction of apoptosis in human A375 cells expressing p53 wild type assessed as increase in cleaved PARP levels at 0.5 uM after 24 hrs by western blot analysis; type: functional, cell-based; how it was run: as §2
A-375 [9] = assay: Effect on cell cycle distribution in human A375 cells expressing p53 wild type assessed as number of cells at G2/M phase at 0.5 uM after 24 hrs by FACS analysis (reference value: 12.1 %); type: functional
RPMI-7951 [10] = assay: Induction of apoptosis in human RPMI7951 cells expressing p53 mutant assessed as PARP cleavage at 0.5 uM after 24 hrs by western blot analysis; type: functional, cell-based
RPMI-7951 [11] = assay: Cytotoxicity against human RPMI7951 expressing p53 mutant cells assessed as colony formation at 0.5 uM after 10 days by SRB assay; type: functional, cell-based
How it was run: (§3)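 Cells were seeded at 100 per well and treated from the second day. Medium containing 0.5 µM agent was renewed every 3 days. After 10 days of treatment, colonies were stained with SRB and photographed. Three independent experiments.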

A-375 [12] = assay: Effect on cell cycle distribution in human A375 cells expressing p53 wild type assessed as number of cells at subG1 phase at 0.5 uM after 24 hrs by FACS analysis (reference value: 1 %); type: functional
A-375 [13] = assay: Induction of reactive oxygen species generation in human A375 cells expressing p53 wild type assessed as increase in intracellular H2O2 level at 0.5 uM after 24 hrs by DCFH-DA staining based fluorescence analysis; type: functional, cell-based
How it was run: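 A375 cells were treated with 0.5 µM for 0, 12 and 24 h and stained with DCFH-DA to detect intracellular H2O2.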

A-375 [14] = assay: Induction of apoptosis in human A375 cells transfected with siRNA p53 assessed as decrease in lysosomal H+ concentration at 0.5 uM after 24 and 48 hrs by flow cytometric analysis; type: functional, cell-based
How it was run: (§4)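 Cells were loaded with LysoTracker Green (75 nM) for 15 min at 37 °C before treatment with 0.5 µM for the indicated times. After washing, mean fluorescence was quantified by flow cytometry. For p53 knockdown, A375 cells (6 × 10^4/well, antibiotic-free DMEM) were transfected with 30 nM tp53 siRNA or non-target siRNA using Lipofectamine RNAiMAX and harvested at 24 h.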

A-375 [15] = assay: Induction of apoptosis in human A375 cells expressing p53 wild type assessed as decrease in bcl-xl mRNA level by RT- qPCR analysis; type: functional, cell-based; conditions: TDE = time-dependent effect
How it was run: (§5)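 Quantitative real-time PCR on A375 cells over a time course, measuring p53, bax and bcl-xl mRNA normalized to GAPDH mRNA.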

A-375 [16] = assay: Induction of apoptosis in human A375 cells expressing p53 wild type assessed as increase release of cytochrome c from mitochondria to cytosol at 0.5 uM after 24 hrs by immunofluorescence analysis; type: functional, cell-based
How it was run: (§6)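 A375 cells on coverslips (1 × 10^4) were treated with 0.5 µM for 24 h. Cells were fixed in 4% formaldehyde for 5 min at 4 °C, permeabilized with 0.5% Triton X-100, and blocked with 5% BSA at 37 °C for 45 min. Primary antibodies were applied for 1 h at RT: mouse anti-p-ATR and anti-p-ATM 1:1000, anti-8-oxoguanine 1:250, COX IV and cytochrome c 1:1000. Secondary antibodies (rhodamine for 8-oxoguanine) followed for 30 min. DAPI counterstain.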

A-375 [17] = assay: Decrease in Cdc25c level in human A375 cells expressing p53 wild type at 0.5 uM after 24 hrs by western blot analysis; type: functional, cell-based; how it was run: as §2
A-375 [18] = assay: Effect on cell cycle distribution in human A375 cells expressing p53 wild type assessed as number of cells at S-phase at 0.5 uM after 24 hrs by FACS analysis (reference value: 13.8 %); type: functional
RPMI-7951 [19] = assay: Induction of apoptosis in human RPMI7951 cells expressing p53 mutant assessed as decrease in lysosomal H+ concentration at 0.5 uM after 24 and 48 hrs by flow cytometric analysis; type: functional, cell-based; how it was run: as §4
A-375 [20] = assay: Induction of apoptosis in human A375 cells expressing p53 wild type assessed as increase in bax mRNA level by RT- qPCR analysis; type: functional, cell-based; conditions: TDE = time-dependent effect; how it was run: as §5
A-375 [21] = assay: Induction of apoptosis in human A375 cells expressing p53 wild type assessed as decrease in mitochondrial membrane potential at 0.5 uM after 12 hrs by DiOC6 dye based flow cytometry; type: functional, cell-based
How it was run: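 A375 cells were treated with 0.5 µM for 0, 12 and 24 h, labeled with DiOC6 and analyzed by flow cytometry. Three independent experiments.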

A-375 [22] = assay: Effect on cell cycle distribution in human A375 cells expressing p53 wild type assessed as number of cells at G0/G1 phase at 0.5 uM after 24 hrs by FACS analysis Rvb = 74.1 %); type: functional
A-375 [23] = assay: Induction of apoptosis in human A375 cells expressing p53 wild type assessed as increase in p53 mRNA level by RT- qPCR analysis; type: functional, cell-based; conditions: TDE = time-dependent effect; how it was run: as §5
A-375 [24] = assay: Cytotoxicity against human A375 cells expressing p53 wild type assessed as colony formation at 0.5 uM after 10 days by SRB assay; type: functional, cell-based; how it was run: as §3
A-375 [25] = assay: Induction of apoptosis in human A375 cells expressing p53 wild type assessed as lysosomal H+ concentration at 0.5 uM after 24 and 48 hrs by flow cytometric analysis; type: functional, cell-based; how it was run: as §4
A-375 [26] = assay: Induction of DNA damage in human A375 cells expressing p53 wild type assessed as increase in ATR/ATM activation at 0.5 uM after 24 hrs by immuohistochemistry analysis; type: functional, cell-based; how it was run: as §6
A-375 [27] = assay: Induction of DNA lesion in human A375 cells expressing p53 wild type assessed as increase in 8-oxoguanine expression at 0.5 uM after 24 hrs by immunohistochemical analysis; type: functional, cell-based; how it was run: as §6
RPMI-7951 [28] = assay: Induction of apoptosis in human RPMI7951 cells expressing p53 mutant assessed as increased release of cytochrome c to cytosol at 0.5 uM by immunofluorescent staining analysis; type: functional, cell-based
How it was run: (§7)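 RPMI7951 cells on coverslips (1 × 10^4) were treated with 0.5 µM for 24 h. Immunofluorescence steps: fixation in 4% formaldehyde, permeabilization with 0.5% Triton X-100, blocking with 5% BSA. Primary antibodies: rabbit anti-cathepsin D and mouse anti-LAMP-1 at 1:500, cytochrome c and COX IV at 1:1000, 1 h at RT. Secondary antibodies for 30 min. DAPI counterstain.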

RPMI-7951 [29] = assay: Induction of apoptosis in human RPMI7951 cells expressing p53 mutant assessed as increased release of cathepsin D to cytosol at 0.5 uM by immunofluorescent staining analysis; type: functional, cell-based; how it was run: as §7
A-375 [30] = assay: Increase in Chk1 phosphorylation in human A375 cells expressing p53 wild type at 0.5 uM after 24 hrs by western blot analysis; type: functional, cell-based; how it was run: as §2

## COc1cc2c(cc1OCCCOc1cc(OC)c(OC)c(OC)c1)N=C[C@@H]1CCCN1C2=O
[1]
  viability at 1 µM: 59.5%
MCF7
  viability at 1 µM: 51.7%
A-375 [2]
  Activity: Active
[3]
  viability at 24 h, 1 µM: 97.3%
A549
  viability at 1 µM: 88.7%
A-375 [4]
  Activity: Active
[5]
  viability at 1 µM: 71.9%
A-375 [6]
  Activity: Active
A-375 [7]
  viability at 1 µM: 69.7%
A-375 [8]
  Activity: Active

## COc1cc2c(cc1OCCCCCCOc1cc(OC)c(OC)c(OC)c1)N=C[C@@H]1CCCN1C2=O
[1]
  viability at 1 µM: 55.9%
MCF7
  viability at 1 µM: 79%
A-375 [2]
  Activity: Active
[3]
  viability at 24 h, 1 µM: 93.4%
A549
  viability at 1 µM: 101%
A-375 [4]
  Activity: Active
[5]
  viability at 1 µM: 90.2%
A-375 [6]
  Activity: Active
A-375 [7]
  viability at 1 µM: 84.8%
A-375 [8]
  Activity: Active

## COc1cc2c(cc1OCCCCCOc1cc(OC)c(OC)c(OC)c1)N=C[C@@H]1CCCN1C2=O
A-375 [9]
  Activity: 4.2%
RPMI-7951 [10]
  Activity: Active
RPMI-7951 [11]
  inhibition: Active
A-375 [12]
  Activity: 16%
A-375 [13]
  Activity: Active
A-375 [14]
  Activity: Active
A-375 [15]
  Activity: tde
[1]
  viability at 1 µM: 64.6%
A-375 [16]
  Activity: Active
A-375 [17]
  inhibition: Active
A-375 [18]
  Activity: 37%
MCF7
  viability at 1 µM: 55%
A-375 [2]
  Activity: Active
RPMI-7951 [19]
  Activity: Active
A-375 [20]
  Activity: tde
A-375 [21]
  Activity: Active
[3]
  viability at 24 h, 1 µM: 111%
A549
  viability at 1 µM: 78%
A-375 [22]
  Activity: 45.8%
A-375 [23]
  Activity: tde
A-375 [4]
  Activity: Active
A-375 [24]
  inhibition: Active
A-375 [25]
  Activity: inactive
[5]
  viability at 1 µM: 69.4%
A-375 [6]
  Activity: Active
A-375 [26]
  Activity: Active
A-375 [27]
  Activity: Active
A-375 [7]
  viability at 1 µM: 37.7%
RPMI-7951 [28]
  Activity: Active
A-375 [8]
  Activity: Active
RPMI-7951 [29]
  Activity: Active
A-375 [30]
  Activity: Active

## COc1cc2c(cc1OCCCCCCNC(=O)c1cc(OC)c(OC)c(OC)c1)N=C[C@@H]1CCCN1C2=O
[1]
  viability at 1 µM: 69.6%
MCF7
  viability at 1 µM: 95.4%
[3]
  viability at 24 h, 1 µM: 94.9%
A549
  viability at 1 µM: 101%
[5]
  viability at 1 µM: 92.4%
A-375 [7]
  viability at 1 µM: 86.5%

## COc1cc2c(cc1OCCCCCNC(=O)c1cc(OC)c(OC)c(OC)c1)N=C[C@@H]1CCCN1C2=O
[1]
  viability at 1 µM: 111%
MCF7
  viability at 1 µM: 101%
[3]
  viability at 24 h, 1 µM: 98.7%
A549
  viability at 1 µM: 96.8%
[5]
  viability at 1 µM: 96.9%
A-375 [7]
  viability at 1 µM: 74.7%

## COc1cc2c(cc1OCCCNC(=O)c1cc(OC)c(OC)c(OC)c1)N=C[C@@H]1CCCN1C2=O
[1]
  viability at 1 µM: 97.7%
MCF7
  viability at 1 µM: 94.6%
[3]
  viability at 24 h, 1 µM: 101%
A549
  viability at 1 µM: 96.1%
[5]
  viability at 1 µM: 96.4%
A-375 [7]
  viability at 1 µM: 82.6%

## COc1cc2c(cc1OCCCCNC(=O)c1cc(OC)c(OC)c(OC)c1)N=C[C@@H]1CCCN1C2=O
[1]
  viability at 1 µM: 83%
MCF7
  viability at 1 µM: 96.3%
[3]
  viability at 24 h, 1 µM: 98.2%
A549
  viability at 1 µM: 100%
[5]
  viability at 1 µM: 95%
A-375 [7]
  viability at 1 µM: 79.5%
